Experimental findings from BindingDB's records for doi:10.1021/jm051126f (The Ohio State University, 2006) are described below.

For this assay, the target named is T1, Aromatase (Homo sapiens, UniProt P11511).
T1 sequence (P11511 whole entry): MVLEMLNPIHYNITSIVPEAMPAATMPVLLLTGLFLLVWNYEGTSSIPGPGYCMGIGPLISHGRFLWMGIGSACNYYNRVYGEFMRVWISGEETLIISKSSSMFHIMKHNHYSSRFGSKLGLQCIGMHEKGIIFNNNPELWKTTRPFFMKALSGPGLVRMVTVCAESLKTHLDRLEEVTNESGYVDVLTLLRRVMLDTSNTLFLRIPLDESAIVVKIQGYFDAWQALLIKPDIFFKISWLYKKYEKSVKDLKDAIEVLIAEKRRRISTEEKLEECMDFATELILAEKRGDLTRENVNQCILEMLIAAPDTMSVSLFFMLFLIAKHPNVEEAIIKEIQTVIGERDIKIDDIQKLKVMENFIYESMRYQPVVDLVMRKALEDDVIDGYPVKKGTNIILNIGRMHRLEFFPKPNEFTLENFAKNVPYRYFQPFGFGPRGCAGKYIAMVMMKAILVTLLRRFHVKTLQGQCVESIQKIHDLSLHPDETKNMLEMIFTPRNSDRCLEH
The assay is described as follows: Inhibition of CYP450 aromatase activity in SK-BR-3 cells. The essentials:
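Tritium water release assay in intact SK-BR-3 cells. Cells were treated 24 h with compound or 0.1% DMSO vehicle, then the medium was changed and cells were given 100 nM [1β-3H]-androstenedione for 3 h. Protein was precipitated with TCA and the medium chloroform- and charcoal-extracted. Released 3H2O was counted and expressed per million cells (DNA assay). IC50 came from nonlinear regression on five concentrations in triplicate.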

The structures appear in SMILES notation.

`COc1cc([N+](=O)[O-])ccc1NS(C)(=O)=O` [N-(2-methoxy-4-nitrophenyl)methanesulfonamide] gave an IC50 greater than 25 µM.

Take `COc1cc([N+](=O)[O-])ccc1N(C)S(C)(=O)=O` [N-methyl-N-(2-methoxy-4-nitrophenyl)methanesulfonamide]: the IC50 was greater than 25 µM.

One may read the IC50 as the concentration that inhibits the measured activity by half. Read a low IC50 as greater potency.
